Rtt109 HAT inh: inhibitors of C. albicans Rtt109/Vps75 HAT, primary screen, biochemical, ThioGlo CoA-SH fluorescence, plate reader; Histone acetyltransferase RTT109 (Candida albicans (strain SC5314 / ATCC MYA-2876)), …; purified Rtt109/Vps75, 4 h; inhibition, % at 34.9 µM; 0.16% of 330,000 active;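 active means inhibition of at least 50% in every replicate; inconclusive means best replicate reaches 50% inhibition but some replicates fall short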
CAL PDZ FP-1: CAL PDZ peptide-binding inhibitors, primary screen, biochemical, fluorescence polarization, Cer-tagged CAL PDZ, HTS. purified CAL PDZ, TMR-peptide fluorescence polarization, 1 h. inhibition, % at 20 µM. 0.02% of 330,000 active;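 active means highest replicate inhibition of at least 40%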;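 further: plate controls were DMSO neutral control wells for no effect and unlabeled competitor peptide control wells for full effect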
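Assay system – tagged CAL PDZ protein CerCALP, purified · Timing – 1 h at RT · Compound – single point, 20 µM · Measured by – fluorescence polarization from S- and P-plane intensities, G-factor corrected · Evaluation – inhibition from polarization loss · Probe or stimulus – TMR reporter peptide T*-PRC34 · Buffer or medium – pH 7.4 phosphate-saline buffer, reducing agent, detergent, IgG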
dFosB act-1: activators of delta FosB homodimer, primary screen, biochemical, fluorescence polarization, TAMRA-CDK5 oligo, single point | purified delta FosB; percent of positive-control signal above neutral wells | 0.99% of 340,000 active | activation, % at 25 µM | AID 493131, 2011 | Protein FosB (Mus musculus), P13346;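 active means mean activation above about 17%, with every replicate also reaching it, limit read from the data, passing the limit was not always enough; inconclusive means only one of the two conditions met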
CAL PDZ FP-2: untagged CAL PDZ binding inhibitors, primary screen, biochemical, fluorescence polarization, HTS; purified CAL PDZ, TMR-peptide fluorescence polarization, 1 h; Golgi-associated PDZ and coiled-coil motif-containing protein (Homo sapiens), Q9HD26; 0.92% of 300,000 active; inhibition, % at 24.9 µM;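 active means mean inhibition of at least 30% with at least half of replicates also reaching 30%; inconclusive means no clear call, values can overlap the other calls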;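 further: 0% = DMSO neutral control and 100% = excess unlabeled competitor peptide PRC23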
Dyrk1A ADPGlo: rat Dyrk1A kinase inhibitors, primary screen, biochemical, single point, plate reader; inhibition, % at 12.5 µM; 0.43% of 310,000 active; ADP-Glo luminescence, NFATc1 peptide; AID 504441, 2011; Dual specificity tyrosine-phosphorylation-regulated kinase 1A (Rattus norvegicus), Q63470; in the data active means inhibition above about 50%;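 further: plate controls were vehicle with enzyme for no effect and no enzyme for full effect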
CDK5 inh: inhibitors of human CDK5/p35 kinase, primary screen, biochemical, single concentration. Cyclin-dependent kinase 5 (Homo sapiens) + Cyclin-dependent kinase 5 activator 1 (Homo …. Recombinant CDK5/p35, ADP-Glo luminescence, 60 min. inhibition, % at 10 µM. 0.01% of 330,000 active. AID 488839, 2010;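 active means highest replicate inhibition of at least 50% and at least 75% of replicates reaching 50%; inconclusive means only one of the two criteria met; inactive means both criteria failed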;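 further: plate controls were DMSO neutral control for no effect and GW8510 at 10 µM for full effect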
Target sequence (Q00535 whole entry, looked up): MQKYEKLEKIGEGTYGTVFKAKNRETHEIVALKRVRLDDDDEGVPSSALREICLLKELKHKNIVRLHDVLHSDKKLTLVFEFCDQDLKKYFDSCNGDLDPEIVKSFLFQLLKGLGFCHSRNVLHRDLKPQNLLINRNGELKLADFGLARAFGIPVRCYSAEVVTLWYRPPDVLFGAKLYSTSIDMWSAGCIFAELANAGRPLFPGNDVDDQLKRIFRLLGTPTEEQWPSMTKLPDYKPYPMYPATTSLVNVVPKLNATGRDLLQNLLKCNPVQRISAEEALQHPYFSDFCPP
Target sequence (Q15078 whole entry, looked up): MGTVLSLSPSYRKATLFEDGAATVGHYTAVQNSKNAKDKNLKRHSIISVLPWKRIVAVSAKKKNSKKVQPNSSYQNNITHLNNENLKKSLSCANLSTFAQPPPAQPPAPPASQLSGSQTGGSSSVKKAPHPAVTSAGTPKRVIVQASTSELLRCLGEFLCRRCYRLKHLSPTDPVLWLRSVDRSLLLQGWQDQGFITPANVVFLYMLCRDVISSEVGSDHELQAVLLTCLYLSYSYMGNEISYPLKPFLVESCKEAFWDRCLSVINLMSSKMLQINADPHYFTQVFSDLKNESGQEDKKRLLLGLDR
dFosB act-2: activators of mouse delta FosB DNA binding, confirmation, biochemical, fluorescence polarization, TAMRA-CDK5 oligo, cherry-picked samples. shares compounds with dFosB act-1. purified delta FosB; normalised: neutral wells 0, positive control 100. activation, % at 24.9 µM. 2,400 tested, under 10 active;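 active means highest replicate activation at or above 34% and every replicate reaching that threshold; inconclusive means meets only one of the two criteria; inactive means meets neither criterion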;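 further: higher polarization means more probe DNA bound by delta FosB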
* marks the source's active call; other numbers are inactive results; ? = inconclusive; nt = not tested or not shown. Rows were chosen to be rich in hits. Some 2.2% of all compounds tested hit in one or more screens of this group.

SMILES | Rtt109 HAT inh | CAL PDZ FP-1 | dFosB act-1 | CAL PDZ FP-2 | Dyrk1A ADPGlo | CDK5 inh | dFosB act-2
Cc1ccc(-n2nnnc2SCC(=O)Nc2ncc(Cc3ccccc3Cl)s2)cc1 | 0.2 | -0.2 | 104.4* | -5.2 | 2.5 | nt | 6.4
COc1ccc(Br)cc1/C=C/C(=O)OCC(=O)NCCc1ccc(S(N)(=O)=O)cc1 | -0.1 | -1.6 | 21.8* | -7.7 | 0.7 | -0.9 | 3.9
CC1CCCCN1C(=O)COc1ccc2ccc(=O)oc2c1 (stereo not given) | -3.4 | -1.4 | -1.4 | -2.2 | nt | 0.8 | nt
Cc1cc(C)cc(NC(=O)Cn2nnc(C(=O)NCc3ccccc3Cl)c2N)c1 | -0.2 | -0.5 | 40.8* | -1.0 | 4.0 | -7.2 | 0.4
CC(=O)c1ccc(NC(=O)c2ccc(NC(=O)c3ccco3)cc2)cc1 | -4.8 | -2.0 | 93.3* | -4.5 | 0.3 | 0.2 | 1.6
Cc1ccc(C)c(NC(=O)CSc2nnc(NC(=O)C3CC3)s2)c1 | 0.7 | 0.2 | 28.2* | 0.9 | -0.8 | 0.4 | 4.8
C=CCNC(=O)CSc1n[nH]c(-c2cc(Cl)ccc2OC)n1 | 3.0 | -0.7 | -11.7 | nt | -2.8 | -1.2 | nt
COc1ccc(/C(O)=C/c2nc3ccc(C(=O)NCCc4cccc(C)c4)cc3[nH]c2=O)cc1OC | -8.0 | -2.8 | -2.7 | 0.0 | -0.8 | -0.3 | nt
CC(=O)Nc1ccc(NC(=O)C(C)OC(=O)CNC(=O)c2sc3ccccc3c2Cl)cc1 (stereo not given) | 0.8 | -0.5 | 3.8 | -2.1 | -1.7 | 1.2 | nt
O=C(CSc1nnc(NC(=O)C2CC2)s1)Nc1cccc(F)c1 | 7.2 | -1.3 | 28.4* | 0.5 | -2.9 | 1.4 | -1.3
COc1ccccc1-n1c(SC)nc2c(sc(=S)n2-c2ccccc2)c1=O | -3.1 | -0.2 | 24.2* | 2.0 | 3.2 | -0.6 | 0.8
COc1cccc(/C=N\NS(=O)(=O)c2ccccc2)c1OC | -1.0 | -4.2 | 4.6 | -2.3 | 3.1 | 0.5 | nt
CCc1ccc2nc(N(CCN(C)C)C(=O)/C=C/c3cccs3)sc2c1 | -9.1 | -1.0 | 3.1 | -2.4 | -2.5 | -2.4 | nt
CCOc1cccc2sc(NC(=O)c3ccc(Br)s3)nc12 | -16.7 | -1.4 | 32.8* | nt | 1.6 | -2.1 | 7.0
COc1ccccc1NC(=O)c1nnn(CC(=O)Nc2ccccc2)c1N | -0.8 | -2.1 | 0.5 | 0.5 | -2.6 | 0.3 | nt
Cc1cccc(C(=O)OCC(=O)N2CCCC2=O)c1O | 4.3 | -2.8 | -6.9 | nt | -4.0 | -2.6 | nt
COc1ccc(S(=O)(=O)N2CCOCC2)cc1NC(=O)c1cccc2c(=O)c(C)c(-c3ccccc3)oc12 | -23.6 | -6.2 | 45.5* | -6.1 | 4.2 | 0.7 | 5.0
Cc1cc(N2CCN(C)CC2)nc2ccc(NC(=S)N3CCN(c4cccc(Cl)c4)CC3)cc12 | -3.3 | -0.7 | 51.1* | -2.6 | -2.8 | 1.1 | 5.4
COc1ccc(NC(=O)c2ccc(COc3ccc(C)cc3)o2)cc1 | 0.0 | -3.6 | -9.4 | -4.5 | -5.5 | -3.5 | nt
COc1ccccc1NC(=O)c1ccc(NC(=O)Cc2n[nH]c(=O)c3ccccc23)cc1 | -2.3 | -0.5 | 25.0* | 0.2 | -6.7 | 3.2 | -0.7
CC(C)CNc1nc(S(=O)(=O)c2ccccc2)c(Cl)s1 | -3.8 | -2.1 | 4.9 | -3.6 | nt | -0.1 | nt
O=C(Cc1nnc(NC(=O)c2ccccc2)s1)N/N=C/c1ccco1 | 8.7 | -0.3 | 21.0* | 3.9 | 6.7 | nt | 3.7

Screening data: PubChem, Broad Institute
